Data: ChEMBL document CHEMBL1255483, “Intra- and extracellular activities of dicloxacillin against Staphylococcus aureus in vivo and in vitro” (Antimicrob Agents Chemother, 2010)
≈ marks a conversion by molar mass, not a printed value.

Experiments:
Staphylococcus aureus [1] = assay: Bactericidal activity against Staphylococcus aureus E19977 assessed as log reduction in bacterial count at 10 times MIC after 24 hrs by time-kill assay; assay type: functional
Summary of the method: (§1)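 Broth time-kill: MSSA at 10⁶ CFU/ml exposed to a wide range of dicloxacillin concentrations. CFU counted after 5 and 24 h and expressed as change in log₁₀ CFU/ml from time zero. Multiples refer to the MIC by CLSI microdilution at pH 7.4. n = 3.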

Staphylococcus aureus [2] = assay: Bacteriostatic activity against Staphylococcus aureus ATCC 25923 infected in human THP-1 cells after 24 hrs; assay type: functional
Summary of the method: (§2)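 Human THP-1 macrophages were infected with opsonized S. aureus at 4 bacteria per macrophage for 45 min. Non-phagocytized bacteria were removed by washing and a brief incubation in PBS with gentamicin 50 mg/liter. Cells were then incubated up to 24 h with DCX over a wide range of extracellular concentrations. The read-out was Δlog CFU per mg cell protein versus time zero (n = 3), with sigmoidal fitting and Cstatic by interpolation.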

Staphylococcus aureus [3] = assay: Antimicrobial activity against Staphylococcus aureus E19977 after 24 hrs; assay type: functional, organism-based; conditions: E19977, 24 h
Summary of the method: (§3)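 Extracellular broth time- and concentration-kill test. The inoculum was ~10⁶ CFU/ml, exposed to a wide range of DCX concentrations, with CFU counted after 5 and 24 h. The read-out was Δlog CFU/ml versus time zero (mean ± SD, n = 3). A sigmoidal fit with slope 1 gave Emax and EC50. Cstatic was read by graphical interpolation as the concentration giving no change from the inoculum.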

[4] = Cmax in NMRI mouse at 60 mg/kg, sc; assay type: ADME, organism-based; design: dose 60 mg/kg, route subcutaneous; conditions: in vivo
Summary of the method: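 Single subcutaneous dicloxacillin doses were given to NMRI mice. EDTA plasma was assayed by microbiological bioassay with S. lutea ATCC 9391 (detection limit 1.5 mg/liter, linear to 100 mg/liter, CV ~5%). Cmax was obtained by noncompartmental analysis.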

Staphylococcus aureus [5] = assay: Bactericidal activity against Staphylococcus aureus E19977 assessed as log reduction in bacterial count at MIC after 5 hrs by time-kill assay; assay type: functional; summary of the method: as §1
Staphylococcus aureus [6] = assay: Antimicrobial activity against Staphylococcus aureus E19977 infected in human THP-1 cells after 24 hrs; assay type: functional, organism-based; conditions: E19977, THP-1, 24 h; summary of the method: as §2
Staphylococcus aureus [7] = assay: Antimicrobial activity against Staphylococcus aureus E19977 infected in human THP1 cells assessed as log reduction in bacterial count at MIC after 24 hrs by time-kill assay; assay type: functional, THP-1
Summary of the method: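 Intracellular model in THP-1 macrophages: opsonized S. aureus was added at 4 bacteria per macrophage for 45 min. Non-phagocytized bacteria were removed by washing and brief PBS incubation with gentamicin (50 mg/liter). Cells were then incubated up to 24 h with a wide range of extracellular dicloxacillin concentrations. Result is change in log₁₀ CFU per mg cell protein from time zero. n = 3.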

Mus musculus [8] = species on record: Mus musculus; assay: Protein binding in NMRI mouse infected with Staphylococcus aureus E19977 at 30 mg/l by ultrafiltration; assay type: ADME, organism-based; conditions: in vivo
Summary of the method: (§4)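 Plasma binding was measured by ultrafiltration. EDTA blood from healthy mice, or from NMRI mice infected intraperitoneally for 6 h with E19977, was spiked with DCX at 10–400 mg/liter, with PBS controls. Samples were held 1 h at 37°C, then centrifuged through 30-kDa filters at 3,000 × g for 8 min at 37°C. Total and filtrate drug were measured by S. lutea bioassay.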

Mus musculus [9] = species on record: Mus musculus; assay: Protein binding in NMRI mouse at 10 mg/l by ultrafiltration; assay type: ADME, organism-based; conditions: in vivo; summary of the method: as §4
[10] = Ratio of fAUC (24 hrs) in NMRI mouse at 30 mg/kg administered every 2 hrs to MIC for Staphylococcus aureus E19977; assay type: functional
Summary of the method: (§5)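 Modeled free AUC over 24 h divided by the MIC, not measured directly. Single subcutaneous DCX doses were given to NMRI mice, and plasma was assayed by S. lutea bioassay. Noncompartmental analysis used trapezoidal mean points plus a fitted monoexponential extrapolated to 24 h. Free fraction came from a square-root fit to plasma ultrafiltration binding (10–400 mg/liter spike, 1 h, 37°C). The MIC was measured by broth microdilution at pH 7.4.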

Staphylococcus aureus [11] = assay: Bactericidal activity against Staphylococcus aureus ATCC 25923 assessed as log reduction in bacterial count at MIC after 5 hrs by time-kill assay; assay type: functional; summary of the method: as §1
[12] = Ratio of fCmax in NMRI mouse at 30 mg/kg administered every 2 hrs to MIC for Staphylococcus aureus E19977; assay type: functional
Summary of the method: (§6)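 Free Cmax/MIC was modelled, not measured. Single-dose subcutaneous plasma curves from NMRI mice were projected to the multiple-dose regimens. Free fraction came from a square-root fit of unbound fraction versus total concentration. Binding was measured by ultrafiltration of mouse plasma spiked with 10–400 mg/liter and held 1 h at 37°C. MIC was for strain E19977.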

[13] = Ratio of fAUC (24 hrs) in NMRI mouse at 400 mg/kg administered every 12 hrs to MIC for Staphylococcus aureus E19977; assay type: functional; summary of the method: as §5
[14] = fT>MIC in Staphylococcus aureus E19977 infected NMRI mouse at 160 mg/kg administered every 3 hrs; assay type: functional
Summary of the method: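 Calculated percentage of 24 h at steady state that free plasma DCX exceeds the strain MIC (microdilution, pH 7.4). Concentrations were simulated from single subcutaneous dose plasma curves in NMRI mice (S. lutea bioassay), adjusted with a square-root model of concentration-dependent free fraction from ultrafiltration. The regimen was dosed subcutaneously in mice infected intraperitoneally with 10^7.4 CFU, and peritoneal CFU were read after 24 h of therapy.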

Mus musculus [15] = species on record: Mus musculus; assay: Protein binding in NMRI mouse at 30 mg/l by ultrafiltration; assay type: ADME, organism-based; conditions: in vivo; summary of the method: as §4
Staphylococcus aureus [16] = assay: Bactericidal activity against Staphylococcus aureus ATCC 25923 assessed as log reduction in bacterial count at 10 times MIC after 24 hrs by time-kill assay; assay type: functional; summary of the method: as §1
Mus musculus [17] = species on record: Mus musculus; assay: Protein binding in NMRI mouse infected with Staphylococcus aureus E19977 at 10 mg/l by ultrafiltration; assay type: ADME, organism-based; conditions: in vivo; summary of the method: as §4
Staphylococcus aureus [18] = assay: Bactericidal activity against Staphylococcus aureus ATCC 25923 assessed as log change in bacterial count after 24 hrs; assay type: functional; summary of the method: as §3
[19] = Ratio of fCmax in NMRI mouse at 120 mg/kg administered every 3 hrs to MIC for Staphylococcus aureus E19977; assay type: functional; summary of the method: as §6
Staphylococcus aureus [20] = assay: Antimicrobial activity against Staphylococcus aureus E19977 by broth microdilution method at pH 5.4
[21] = fT>MIC in Staphylococcus aureus E19977 infected NMRI mouse at 340 mg/kg administered every 24 hrs
[22] = Ratio of fAUC (24 hrs) in NMRI mouse at 80 mg/kg administered every 8 hrs to MIC for Staphylococcus aureus E19977; assay type: functional; summary of the method: as §5
[23] = Ratio of fCmax in NMRI mouse at 80 mg/kg administered every 8 hrs to MIC for Staphylococcus aureus E19977; assay type: functional; summary of the method: as §6
[24] = Half-life in NMRI mouse at 120 mg/kg, sc; assay type: ADME, organism-based; design: dose 120 mg/kg, route subcutaneous; conditions: in vivo
Summary of the method: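 Single subcutaneous DCX doses given to NMRI mice. Blood was collected into EDTA tubes, and plasma drug was assayed by microbiological bioassay with S. lutea ATCC 9391 (detection limit 1.5 mg/liter, linear to 100 mg/liter). Values came from noncompartmental analysis. Terminal half-life was fitted monoexponentially to the last four time points. AUC24 combined the trapezoidal rule over mean points with exact integration of the fitted curve extrapolated to 24 h.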

Mus musculus [25] = species on record: Mus musculus; assay: Protein binding in NMRI mouse at 60 mg/l by ultrafiltration; assay type: ADME, organism-based; conditions: in vivo; summary of the method: as §4

For `Cc1onc(-c2c(Cl)cccc2Cl)c1C(=O)N[C@@H]1C(=O)N2[C@@H]1SC(C)(C)[C@@H]2C(=O)O` [DICLOXACILLIN], which FC (Staphylococcus aureus [1]) is on record?
The FC was 3.

And the Activity (Staphylococcus aureus [2])?
Its Activity is 0.11 mg/L.

And the EC50 (Staphylococcus aureus [3])?
Its EC50 is 0.5 µg/mL (≈ 1.06 µM).

What about the Cmax [4] of the same molecule?
Its Cmax is 90.1 µg/mL.

And the FC (Staphylococcus aureus [5])?
Its FC is <1.

And the EC50 (Staphylococcus aureus [6])?
Its EC50 is 0.31 µg/mL (≈ 0.659 µM).

And the FC (Staphylococcus aureus [7])?
Its FC is 1.

What about the Activity (Mus musculus [8]) of the same molecule?
Its Activity is 91.9%.

What about the Activity (Mus musculus [9]) of the same molecule?
The Activity was 93.9%.

What about the fAUC/MIC [10] of the same molecule?
Its fAUC/MIC is 39.32 h.

What about the FC (Staphylococcus aureus [11]) of the same molecule?
Its FC is <1.

And the Ratio [12]?
Its Ratio is 6.27.

What about the fAUC/MIC [13] of the same molecule?
The fAUC/MIC was 644.84 h.

What about the “fT>MIC” value [14] of the same molecule?
Its value is 96.11%.

And the Activity (Mus musculus [15])?
Its Activity is 91.5%.

And the FC (Staphylococcus aureus [16])?
The FC was 3.

And the Activity (Mus musculus [17])?
Its Activity is 93.6%.

And the Emax (Staphylococcus aureus [18])?
Its Emax is -3.19 deltalog10CFU/ml.

And the Ratio [19]?
Its Ratio is 61.6.

What about the MIC (Staphylococcus aureus [20]) of the same molecule?
The MIC was 0.125 µg/mL (≈ 0.266 µM).

And the “fT>MIC” value [21]?
The value was 17.78%.

What about the fAUC/MIC [22] of the same molecule?
Its fAUC/MIC is 63.49 h.

What about the Ratio [23] of the same molecule?
Its Ratio is 30.64.

And the half-life [24]?
Its half-life is 22 min.

What about the Activity (Mus musculus [25]) of the same molecule?
The Activity was 89.5%.
